For one molecule, MIC, viability and Ratio results are on record in ChEMBL document CHEMBL3860087, “New Broad-Spectrum Antibacterial Amphiphilic Aminoglycosides Active against Resistant Bacteria: From Neamine Derivatives to Smaller Neosamine Analogues” (J Med Chem, 2016).

Converted amounts (≈) assume the structure as drawn.

Data set [1] has as its system Escherichia coli. Kind of data set: Antibacterial activity against ANT2''-IA expressing Escherichia coli L8058.1 by microdilution method. In kind it is functional. Summed up:
(§1)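 Strains grown overnight at 37 °C on trypticase soy agar; MIC by broth microdilution from fresh culture in cation-adjusted Mueller–Hinton broth, starting inoculum 10^6 cells, following CLSI recommendations.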
(Broth dilution looks for growth in wells or tubes with falling amounts of substance.)

The subject of data set [2] is Escherichia coli. Briefly: Antibacterial activity against AAC6'-IB expressing Escherichia coli PAZ505H8101 by microdilution method. The data set is classed as functional. Summed up: as §1
Data set [3] has as its system Escherichia coli. Kind of data set: microbe, parasite or virus in culture. The conditions noted are these: ATCC 25922.
Data set [4] deals with Pseudomonas aeruginosa. Kind of data set: Antibacterial activity against AAC6'-2A expressing Pseudomonas aeruginosa F03 by microdilution method. The data set is classed as functional. Summed up: as §1
Data set [5] has as its system Pseudomonas aeruginosa. Briefly: Antibacterial activity against triABC deficient Pseudomonas aeruginosa PA406 by microdilution method. The data set is classed as functional. The method, boiled down:
as §1

The subject of data set [6] is Acinetobacter lwoffii. Briefly: Antibacterial activity against Acinetobacter lwoffii ATCC 17925 by microdilution method. In kind it is functional. The method, boiled down: as §1
In data set [7] the test system is Staphylococcus aureus. Kind of data set: Antibacterial activity against NorA expressing Staphylococcus aureus 1 by microdilution method.
Data set [8] is described as follows: Cytotoxicity against mouse J774 cells assessed as cell viability at 10 uM after 24 hrs by MTT assay relative to control. The data set is classed as toxicity, cell-based. The settings on record: J774 cells, read-out: Activity. The method, boiled down:
(§2)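 Murine J774 macrophages exposed 24 h to 10 or 30 μM compound, then 1 h with 0.2 mg/mL MTT; reaction stopped with DMSO, OD read at 570 nm as metabolic-activity viability. Number of independent experiments given per value.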
(Tetrazolium dyes change colour on reduction, which living cells bring about.)

Data set [9] concerns Acinetobacter lwoffii. Kind of data set: Antibacterial activity against APH3'-VIA expressing Acinetobacter lwoffii AI.88-483 by microdilution method. The data set is classed as functional. Summed up: as §1
Data set [10] concerns Staphylococcus aureus. Kind of data set: Antibacterial activity against healthcare-acquired methicillin-resistant Staphylococcus aureus ATCC 33592 by microdilution method. In kind it is functional. The method, boiled down: (§3)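 Broth microdilution per CLSI in cation-adjusted Mueller–Hinton broth. Strains were grown overnight at 37 °C on trypticase soy agar, and a fresh culture was used. Starting inoculum was 10^6 cells.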

Data set [11] relates to Pseudomonas aeruginosa. Kind of data set: Antibacterial activity against Pseudomonas aeruginosa ATCC 27853 by microdilution method. The data set is classed as functional. The method, boiled down: as §1
For data set [12], the system named is Pseudomonas aeruginosa. Kind of data set: Ratio of MIC for Pseudomonas aeruginosa ATCC 27853 after 9 serial passages to MIC for Pseudomonas aeruginosa ATCC 27853 prior to serial passages. The data set is classed as functional.
In data set [13] the test system is Pseudomonas aeruginosa. Briefly: Antibacterial activity against MexXY expressing Pseudomonas aeruginosa PA22 by microdilution method. In kind it is functional. Summed up:
as §1

The test system of another data set is Klebsiella pneumoniae. Kind of data set: Antibacterial activity against Klebsiella pneumoniae ATCC 700603 by microdilution method. In kind it is functional. Summed up:
as §1

In data set [14] the test system is Staphylococcus aureus. Kind of data set: Antibacterial activity against Staphylococcus aureus ATCC 25923 by microdilution method. The data set is classed as functional. The method, boiled down: as §3
Data set [15] in a line: Cytotoxicity against mouse J774 cells assessed as cell viability at 30 uM after 24 hrs by MTT assay relative to control. In kind it is toxicity, cell-based. The conditions noted are these: J774 cells, read-out: Activity. Summed up:
as §2

Turning to `NC[C@H]1O[C@H](O[C@H]2[C@H](O)[C@@H](O)[C@H](N)C[C@@H]2N)[C@H](N)[C@@H](OCCCc2ccc3ccccc3c2)[C@@H]1OCCCc1ccc2ccccc2c1`, the MIC is 4 to 8 µg/mL (≈ 6.07 to 12.1 µM) with Escherichia coli [1]; 2 µg/mL (≈ 3.04 µM) against Escherichia coli [2]; 16 to 32 µg/mL (≈ 24.3 to 48.6 µM) against Escherichia coli [3]; 8 µg/mL (≈ 12.1 µM) in the data set with Pseudomonas aeruginosa [4]; 4 µg/mL (≈ 6.07 µM) in the data set on Pseudomonas aeruginosa [5]; 2 to 4 µg/mL (≈ 3.04 to 6.07 µM) in the data set with Acinetobacter lwoffii [6]. Moreover, the MIC against Staphylococcus aureus [7] was 0.5 to 1 µg/mL (≈ 0.759 to 1.52 µM); with Acinetobacter lwoffii [9] it was 32 to 64 µg/mL (≈ 48.6 to 97.1 µM); against Staphylococcus aureus [10], 1 to 2 µg/mL (≈ 1.52 to 3.04 µM); in the data set with Pseudomonas aeruginosa [11] it was 4 µg/mL (≈ 6.07 µM); against Pseudomonas aeruginosa [13] it was 16 µg/mL (≈ 24.3 µM); in the data set on Klebsiella pneumoniae, 64 µg/mL (≈ 97.1 µM). In the data set with Staphylococcus aureus [14], this molecule yielded an MIC of 2 to 4 µg/mL (≈ 3.04 to 6.07 µM). The viability at 24 h, 10 µM in data set [8] is 87.7%. Also, the Ratio in the data set on Pseudomonas aeruginosa [12] was found to be 15. Besides, in data set [15], the viability at 24 h, 30 µM came to 66.9%.
